Reference: ChEMBL document CHEMBL1123899, “Nucleic acid related compounds. 51. Synthesis and biological properties of sugar-modified analogues of the nucleoside antibiotics tubercidin, toyocamycin, sangivamycin, and formycin” (1987)
Values after ≈ are worked out from the molar mass of the structure shown.

How the values were obtained:
Oryctolagus cuniculus = species on record: Oryctolagus cuniculus; assay: Minimum cytotoxic concentration required to cause a microscopically detectable alteration of normal cell morphology in primary rabbit kidney cells; format: functional
How it was run: (§1)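 Cytotoxicity read microscopically as the minimum concentration producing a detectable alteration of normal cell morphology, in PRK, HeLa or Vero cell cultures. Average of two to three separate experiments.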

L1210 [1] = assay: Minimum inhibitory concentration required to reduce incorporation of [methyl-3H]dThd into TCA-insoluble material from murine leukemia L1210 cells; format: functional; conditions: Mus musculus
How it was run: (§2)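 Murine L1210 leukemia cells; MIC50 is the concentration reducing cell growth, or incorporation of [methyl-3H]dThd into TCA-insoluble material (DNA synthesis), by 50%. Average of at least three separate experiments.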

Sindbis virus = assay: Minimum inhibitory concentration required to reduce sindbis virus induced cytopathogenicity by 50%; format: functional
Poliovirus 1 = assay: Minimum inhibitory concentration required to reduce Polio virus type 1 induced cytopathogenicity by 50%; format: functional; conditions: Enterovirus C
Human respirovirus 3 = assay: Minimum inhibitory concentration required to reduce parainfluenza type 3 induced cytopathogenicity by 50%; format: functional
Human alphaherpesvirus 2 = assay: Minimum inhibitory concentration required to reduce Herpes simplex virus type 2 (HSV-2 strain G) induced cytopathogenicity by 50%; format: functional
HeLa = assay: Minimum cytotoxic concentration required to cause a microscopically detectable alteration of normal cell morphology in Hela cells; format: functional, Homo sapiens; how it was run: as §1
L1210 [2] = assay: Minimum inhibitory concentration required to reduce incorporation of [5-3H]-Urd into TCA-insoluble material from murine leukemia L1210 cells; format: functional; conditions: Mus musculus
How it was run: (§3)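 Murine L1210 leukemia cells were exposed to compound and incorporation of [4,5-3H]leucine (protein) or [5-3H]Urd (RNA) into TCA-insoluble material was measured. MIC50 is the concentration reducing incorporation by 50%. Values are averages of at least three separate experiments.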

Vero = assay: Minimum cytotoxic concentration required to cause a microscopically detectable alteration of normal cell morphology in Vero cells; format: functional, Chlorocebus sabaeus; how it was run: as §1
L1210 [3] = assay: Inhibition of murine leukemia L1210 cell growth; format: functional; conditions: Mus musculus; how it was run: as §2
[4] = test system: Vesicular stomatitis virus; assay: Minimum inhibitory concentration required to reduce vesicular stomatitis virus (VSV) induced cytopathogenicity by 50%; format: functional
[5] = test system: Vesicular stomatitis virus; assay: Minimum inhibitory concentration required to reduce Vesicular stomatitis virus (VSV) induced cytopathogenicity by 50%; format: functional
Human alphaherpesvirus 1 = assay: Minimum inhibitory concentration required to reduce Herpes simplex virus type 1 (HSV-1, strain KOS) induced cytopathogenicity by 50%; format: functional
L1210 [6] = assay: Minimum inhibitory concentration required to reduce incorporation of [4,5-3H]leucine into TCA-insoluble material from murine leukemia L1210 cells; format: functional; conditions: Mus musculus; how it was run: as §3
[7] = test system: Mammalian orthoreovirus 1; assay: Minimum inhibitory concentration required to reduce reo virus type 1 induced cytopathogenicity by 50%; format: functional
Measles morbillivirus = assay: Minimum inhibitory concentration required to reduce measles virus induced cytopathogenicity by 50%; format: functional
Coxsackievirus B4 = assay: Minimum inhibitory concentration required to reduce Coxsackie virus type B-4-induced cytopathogenicity by 50%; format: functional

Row | Compound | MTC (Oryctolagus cuniculus) [µg/mL] | MIC50 (L1210 [1]) [µg/mL] | MIC50 (Sindbis virus) [µg/mL] | MIC50 (Poliovirus 1) [µg/mL] | MIC50 (Human respirovirus 3) [µg/mL] | MIC50 (Human alphaherpesvirus 2) [µg/mL] | MTC (HeLa) [µg/mL] | MIC50 (L1210 [2]) [µg/mL] | MTC (Vero) [µg/mL] | MIC50 (L1210 [3]) [µg/mL] | MIC50 [4] [µg/mL] | MIC50 [5] [µg/mL] | MIC50 (Human alphaherpesvirus 1) [µg/mL] | MIC50 (L1210 [6]) [µg/mL] | MIC50 [7] [µg/mL] | MIC50 (Measles morbillivirus) [µg/mL] | MIC50 (Coxsackievirus B4) [µg/mL] | MIC50 (Coxsackievirus B4; Enterovirus B, read-out: MIC50) [µg/mL]
1 | N#Cc1cn([C@@H]2O[C@H](CO)[C@@H](O)[C@H]2O)c2ncnc(N)c12 [TOYOCAMYCIN] | 0.04 | 38 (≈ 130 µM) | > 0.04 | > 0.4 | > 0.04 | > 0.04 | 0.4 | 0.071 (≈ 0.244 µM) | 0.04 | 0.006 (≈ 0.0206 µM) | > 0.04 | 0.07 (≈ 0.24 µM) | > 0.04 | 0.039 (≈ 0.134 µM) | > 0.04 |  |  | 
2 | NC(=O)c1cn([C@@H]2O[C@H](CO)[C@@H](O)[C@@H]2O)c2ncnc(N)c12 | 40 | 50 (≈ 162 µM) | > 40 | > 10 | 1 (≈ 3.23 µM) | 1 (≈ 3.23 µM) | 10 | 5.85 (≈ 18.9 µM) | 40 | 0.98 (≈ 3.17 µM) | 3 (≈ 9.7 µM) | 1.5 (≈ 4.85 µM) | 4 (≈ 12.9 µM) | 2.2 (≈ 7.11 µM) | 6 (≈ 19.4 µM) | 10 (≈ 32.3 µM) |  | 
3 | Nc1ncnc2c1ccn2[C@H]1C[C@H](O)[C@@H](CO)O1 [2'-Deoxytubercidin] | >400 | 127 (≈ 507 µM) | > 400 | 150 (≈ 599 µM) | 40 (≈ 160 µM) | 40 (≈ 160 µM) | >400 | 205 (≈ 819 µM) | >400 | 23 (≈ 91.9 µM) | 125 (≈ 499 µM) | 150 (≈ 599 µM) | 50 (≈ 200 µM) | 44 (≈ 176 µM) | 200 (≈ 799 µM) | > 200 |  | 
4 | N#Cc1cn([C@H]2C[C@H](O)[C@@H](CO)O2)c2ncnc(N)c12 | 4 | 10 (≈ 36.3 µM) | > 1 | > 4 | > 1 | 0.3 (≈ 1.09 µM) | 4 | 0.34 (≈ 1.24 µM) | 1 | 0.109 (≈ 0.396 µM) | 0.5 (≈ 1.82 µM) | 0.08 (≈ 0.291 µM) | > 1 | 0.265 (≈ 0.963 µM) | > 1 | 0.5 (≈ 1.82 µM) |  | 
5 | Nc1ncnc2c1ccn2C1OC(CO)CC1O (configuration not stated) | 10 | 90 (≈ 360 µM) | > 100 | 2 (≈ 7.99 µM) | 20 (≈ 79.9 µM) | > 10 | 40 | 3.2 (≈ 12.8 µM) | 100 | 0.38 (≈ 1.52 µM) | > 10 | 20 (≈ 79.9 µM) | > 10 | 2.08 (≈ 8.31 µM) | 10 (≈ 40 µM) | > 100 |  | 
6 | Nc1ncnc2c([C@@H]3O[C@H](CO)[C@@H](O)[C@H]3O)[nH]nc12 [FORMYCIN] | 20 | 7.5 (≈ 28.1 µM) | > 10 | > 1 | 2 (≈ 7.48 µM) | 8 (≈ 29.9 µM) | 1 | 25.7 (≈ 96.2 µM) | 10 | 3.7 (≈ 13.8 µM) | 10 (≈ 37.4 µM) | > 1 | 10 (≈ 37.4 µM) | 5.5 (≈ 20.6 µM) | > 10 | > 10 |  | 
7 | NC(=O)c1ncn([C@@H]2O[C@H](CO)[C@@H](O)[C@H]2O)n1 [RIBAVIRIN] | >400 |  | 65 (≈ 266 µM) | 20 (≈ 81.9 µM) | 50 (≈ 205 µM) | > 400 | >400 |  | >400 |  | 300 (≈ 1230 µM) | 4 (≈ 16.4 µM) | > 400 |  | 75 (≈ 307 µM) | 30 (≈ 123 µM) | 70 (≈ 287 µM) | 40 (≈ 164 µM)
8 | Nc1ncnc2c1ccn2[C@@H]1O[C@H](CO)[C@H](O)[C@H]1O | 10 | 6.7 (≈ 25.2 µM) | > 40 | > 4 | > 40 | 0.07 (≈ 0.263 µM) | 4 |  | 40 | 0.248 (≈ 0.931 µM) | > 10 | > 4 | 0.2 (≈ 0.751 µM) |  | > 40 | > 40 |  | 
9 | NC(=O)c1cn([C@@H]2O[C@H](CO)[C@@H](O)[C@H]2O)c2ncnc(N)c12 [SANGIVAMYCIN] | 1 | > 100 | > 0.4 | 0.07 (≈ 0.226 µM) | 0.02 (≈ 0.0647 µM) | 0.07 (≈ 0.226 µM) | 0.4 |  | 0.4 | 0.019 (≈ 0.0614 µM) | 0.02 (≈ 0.0647 µM) | 0.04 (≈ 0.129 µM) | 0.07 (≈ 0.226 µM) | 0.014 (≈ 0.0453 µM) | > 0.4 |  |  | 
10 | NC(=O)c1cn([C@H]2C[C@H](O)[C@@H](CO)O2)c2ncnc(N)c12 | 10 | 16 (≈ 54.6 µM) | > 10 | > 10 | > 10 | 1 (≈ 3.41 µM) | 10 |  | 10 | 1.21 (≈ 4.13 µM) | 2 (≈ 6.82 µM) | 1 (≈ 3.41 µM) | 2 (≈ 6.82 µM) |  | > 10 | > 10 |  | 
11 | NC(=O)c1cn(C2OC(CO)CC2O)c2ncnc(N)c12 (configuration not stated) | 10 | 17 (≈ 58 µM) | > 40 | > 40 | 10 (≈ 34.1 µM) | > 10 | 40 |  | 40 | 0.46 (≈ 1.57 µM) | > 10 | > 40 | > 10 |  | > 40 | > 40 |  | > 40
12 | Nc1ncnc2c(C3OC(CO)CC3O)n[nH]c12 (configuration not stated) | >400 | > 1000 | > 400 | > 400 | > 400 |  | >400 | > 1000 | >400 | > 1000 | > 400 | > 400 | > 400 | > 1000 | > 400 | 100 (≈ 398 µM) |  | > 400
